Source: ChEMBL document CHEMBL2331323, “Design, synthesis and anticancer properties of 5-arylbenzoxepins as conformationally restricted isocombretastatin A-4 analogs” (Eur J Med Chem, 2013)
The source made the active and inactive calls. The calls are words filed in the database; no cut-off is given here.

Assays:
[1] = tested on: HCT-116; test: Growth inhibition of human HCT116 cells after 72 hrs by Victor microtiter plate fluorimeter analysis; assay type: functional
[2] = Growth inhibition of human H1299 cells after 72 hrs by Victor microtiter plate fluorimeter analysis; assay type: functional; details: NCI-H1299, 72 h
[3] = tested on: K562; test: Growth inhibition of human K562 cells after 72 hrs by Victor microtiter plate fluorimeter analysis; assay type: functional; details: K562, 72 h
[4] = organism: Ovis aries; test: Ratio of compound IC50 to isoCA-4 IC50 for sheep brain tubulin polymerization by fluorimeter analysis
[5] = Inhibition of sheep brain tubulin polymerization assessed as decrease in rate of microtubule assembly by fluorimeter analysis; parameters: species or system Ovis aries
Summary of the method: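 Sheep brain tubulin purified by two assembly–disassembly cycles, at about 2-3 mg/mL in 0.1 M MES, 0.5 mM MgCl₂, 1 mM EGTA, 1 mM GTP, pH 6.6. Assembly followed by DAPI fluorescence at 37 °C. IC50 is the concentration halving the maximum assembly rate versus no compound. Measured the same day as the isoCA-4 reference.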

[6] = tested on: MDA-MB-231; test: Growth inhibition of hormone-independent human MDA-MB-231 cells after 72 hrs by Victor microtiter plate fluorimeter analysis; assay type: functional; details: MDA-MB-231, 72 h
[7] = tested on: K562; test: Induction of cell cycle arrest in human K562 cells assessed as accumulation of cells in G2/M phase at 5 nM after 24 hrs by propidium iodide staining based flow cytometry; assay type: functional
Summary of the method: (§1)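 Exponentially growing cells exposed to compound at 5 nM, or DMSO, for 24 h. Cell-cycle distribution determined by flow cytometry after standard propidium iodide staining.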

[8] = tested on: HCT-116; test: Induction of apoptosis in human HCT116 cells assessed as increase in proteolytic activity of caspase 3/7 after 24 hrs by fluorimeter analysis; assay type: functional, cell-based
Summary of the method: (§2)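 Apo-ONE homogeneous caspase-3/7 kit. Cells seeded at 5 × 10⁴ per well and grown 24 h. Medium then replaced with compound at 1, 5 and 10 nM, or 0.1% DMSO as negative control, for 24 h. Caspase substrate and Apo-ONE buffer mix added, incubated 1 h, fluorescence read at 527 nm.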

[9] = tested on: NCI-H1299; test: Induction of cell cycle arrest in human H1299 cells assessed as accumulation of cells in G2/M phase at 5 nM after 24 hrs by propidium iodide staining based flow cytometry; assay type: functional; summary of the method: as §1
[10] = tested on: MDA-MB-231; test: Induction of cell cycle arrest in human MDA-MB-231 cells assessed as accumulation of cells in G2/M phase at 5 nM after 24 hrs by propidium iodide staining based flow cytometry; assay type: functional; summary of the method: as §1
[11] = tested on: NCI-H1299; test: Induction of apoptosis in human H1299 cells assessed as increase in proteolytic activity of caspase 3/7 after 24 hrs by fluorimeter analysis; assay type: functional, cell-based; summary of the method: as §2
[12] = tested on: HCT-116; test: Induction of cell cycle arrest in human HCT116 cells assessed as accumulation of cells in G2/M phase at 5 nM after 24 hrs by propidium iodide staining based flow cytometry; assay type: functional; summary of the method: as §1

GI50 ([1]; HCT-116, 72 h) [nM] | GI50 [3] [nM] | Ratio IC50 [4] | IC50 [5] [nM] | GI50 [6] [nM] | Compound | GI50 [2] [nM] | further results
 |  |  |  |  | COc1ccc2c(c1CCCCO)OCCCC2c1cc(OC)c(OC)c(OC)c1 (stereo not given) |  | GI50 [1]: inactive
25 | 30 | 2 | 3200 | 28 | COc1cc(OC)cc(C2=CCCOc3c2ccc(OC)c3O)c1 | 32 | 
2 |  |  |  |  | COc1ccc(/C=C\c2cc(OC)c(OC)c(OC)c2)cc1O [COMBRETASTATIN A4] |  | 
170 |  |  |  |  | COc1ccc2c(c1Br)OCCC=C2c1cc(OC)c(OC)c(OC)c1 |  | 
22 | 40 | 2 | 3600 | 8 | COc1ccc2c(c1N)OCCC=C2c1cc(OC)c(OC)c(OC)c1 | 30 | 
20 | 50 | 2 | 3300 | 15 | COc1ccc2c(c1O)OCCCC2c1cc(OC)c(OC)c(OC)c1 (stereo not given) | 7 | 
85 | 100 | 2 | 3900 | 250 | COc1ccc2c(c1)OCCC=C2c1cc(OC)c(OC)c(OC)c1 | 180 | 
250 |  |  |  |  | COc1ccc2c(c1C#CCCO)OCCC=C2c1cc(OC)c(OC)c(OC)c1 |  | 
1.5 | 8 | 2 | 3800 | 3 | COc1ccc2c(c1O)OCCC=C2c1cc(OC)c(OC)c(OC)c1 | 4.5 | Activity [7]: Active; Activity [8]: Dose-dependent effect; Activity [9]: Active; Activity [10]: Active; Activity [11]: Dose-dependent effect; Activity [12]: Active

Compound | GI50 ([1]; HCT-116, 72 h) [nM] | GI50 [3] [nM] | Ratio IC50 [4] | IC50 [5] [nM] | GI50 [6] [nM] | GI50 [2] [nM] | further results
C=C(c1ccc(OC)c(O)c1)c1cc(OC)c(OC)c(OC)c1 | 3 | 5 |  | 1500 | 4 | 3 | 
